From ChEMBL document CHEMBL1287805, “abeo-abietanes from Teucrium polium roots as protective factors against oxidative stress” (Bioorg Med Chem, 2010)
Calls of active or inactive are those of the source. No cut-off for these calls is given here.

What was measured:
Assay type in all cases: functional
[1] = tested on: Radical scavenging activity; assay: Antioxidant activity assessed as DPPH radical scavenging activity
Summary of the method: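 DPPH absorbance at 515 nm read at 30 min against a blank. Compounds tested at 37.5, 75, 125 and 250 µM in triplicate, with Trolox as standard. IC50 is the concentration giving 50% inhibition of absorbance, taken from the plotted curves.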

[2] = Antioxidant activity against lipid peroxidation assessed as TBARS production using rape seed oil after 60 mins
Summary of the method: (§1)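 Rape seed oil emulsified with Tween-40 in Tris-HCl (0.2 M, pH 7.4). Test compound added at final 37.5, 75.0, 125.0 or 250.0 µM, then tubes held in a boiling water bath for 30 min. Absorbance read at 532 nm. Lipid peroxidation inhibition is given as percent versus a blank without compound. Triplicate.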

[3] = Antioxidant activity against pentose 2-deoxyribose oxidation at 250 uM after 60 mins by TBA method
Summary of the method: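 Deoxyribose assay in KH2PO4/KOH (10.0 mM, pH 7.4) with H2O2, EDTA, FeCl3 and ascorbic acid (each 100.0 µM) plus 2-deoxyribose (2.8 mM). Compound at final 37.5–250.0 µM, incubated at 37 °C for 1 h. TBA/TCA added, heated at 90 °C for 30 min, read at 532 nm. Result is percent antioxidant capacity versus blank. Triplicate.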

[4] = Antioxidant activity against bovine serum albumin oxidation after 60 mins
Summary of the method: (§2)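 BSA (10 mg/mL) oxidised with H2O2 (1.0 mM) and FeSO4 (0.5 mM) in the presence of sample; shaken 10 min, then TCA (10.0%) precipitation at 4 °C. Pellet derivatised with DNPH (10 mM) in 2 N HCl for 1 h at room temperature, reprecipitated with cold TCA, washed, and dissolved in 6 M guanidine-HCl (pH 6.5). Protein carbonyl formation was measured.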

[5] = Antioxidant activity against lipid peroxidation assessed as TBARS production using rape seed oil at 250 uM after 60 mins; summary of the method: as §1
[6] = Antioxidant activity against bovine serum albumin oxidation at 37.5 uM after 60 mins; summary of the method: as §2

Row | SMILES | IC50 [1] [µM] | Activity [2] | inhibition [3] | Activity [4] | inhibition [5] [%] | inhibition [6] [%]
1 | C[C@@H]1Oc2c(O)c3c(c(O)c2[C@H]1O)C(=O)C(O)=C1[C@]3(C)CC[C@H]2C[C@@]12C | 84 | Dose-dependent effect | 50% | Dose-dependent effect |  | 
2 | C[C@]12CC[C@H]3C[C@@]3(C)C1=C(O)C(=O)c1c2c(O)c2oc(CO)cc2c1O | 101 | Dose-dependent effect | inactive | Dose-dependent effect |  | 
3 | C[C@H]1Cc2c(O)c3c(c(O)c2O1)[C@@]1(C)CC[C@H]2C[C@@]2(C)[C@@H]1CC3=O [TEUVINCENONE D] | 111 | Dose-dependent effect | 50% | Dose-dependent effect |  | 
4 | Cc1cc2c(O)c3c(c(O)c2o1)[C@@]1(C)CCC(=O)C(C)(C)C1=C(O)C3=O | 64 | Dose-dependent effect | 50% | Dose-dependent effect |  | 
5 | Cc1c(C)c2c(c(C)c1O)CCC(C)(C(=O)O)O2 (stereo not given) [TROLOX] | 24 |  |  |  |  | 
6 | Cc1cc2c(O)c3c(c(O)c2o1)[C@@]1(C)CCCC(C)(C)C1=C(O)C3=O | 76 | Dose-dependent effect | inactive | Dose-dependent effect |  | 
7 | CC1(C)CCC[C@@]2(C)C1=C(O)C(=O)c1c(O)c3c(c(O)c12)O[C@@H](CO)C3 [VILLOSIN C] | 86 | Dose-dependent effect | 50% | Dose-dependent effect |  | 
8 | C[C@@H]1Oc2c(O)c3c(c(O)c2[C@H]1O)C(=O)C(O)=C1C(C)(C)CCC[C@@]13C | 71 | Dose-dependent effect | 50% | Dose-dependent effect |  | 
9 | C[C@H]1Cc2c(O)c3c(c(O)c2O1)[C@@]1(C)CC[C@H]2C[C@@]2(C)C1=C(O)C3=O [TEUVINCENONE C] | 97 | Dose-dependent effect | 50% | Dose-dependent effect |  | 
10 | C[C@H]1Cc2c(O)c3c(c(O)c2O1)[C@@]1(C)CCC(=O)C(C)(C)C1=C(O)C3=O [TEUVINCENONE A] | 63 | Dose-dependent effect | 50% | Dose-dependent effect |  | 
11 | Cc1cc2c(O)c3c(c(O)c2o1)[C@@]1(C)CC[C@H]2C[C@@]2(C)[C@@H]1CC3=O | 130 | Dose-dependent effect | 50% | Dose-dependent effect |  | 
12 | CC1(C)CCC[C@@]2(C)C1=C(O)C(=O)c1c2c(O)c2oc(CO)cc2c1O | 120 | Dose-dependent effect | 50% | Dose-dependent effect |  | 
13 | C[C@H]1Cc2c(O)c3c(c(O)c2O1)[C@@]1(C)CCCC(C)(C)C1=C(O)C3=O [TEUVINCENONE B] | 55 | Dose-dependent effect | 50% | Dose-dependent effect |  | 
14 | Cc1cc2c(O)c3c(c(O)c2o1)[C@@]1(C)CC[C@H]2C[C@@]2(C)C1=C(O)C3=O | 55 | Dose-dependent effect | inactive | Dose-dependent effect | 76.9 | 31
